Columns and labels:
CXCL12 = CXCL12 (Homo sapiens, UniProt P48061); test: 2D 1H-15N HSQC NMR titration, fragment binding to CXCL12; conditions: for CXCL12 chemical shift perturbations: 2D NMR titration, no meaningful affinity value could be fitted; for LE: ligand efficiency: free energy of binding divided by number of non-hydrogen atoms (kcal/mol/non-hydrogen atom)
[1] = tested on: CXCL12-induced chemotaxis of THP-1 monocytes; test: in vitro chemotaxis assay, THP-1 monocytes with CXCL12; assay type: cell-based; conditions: read-out: IC50 of chemotaxis to CXCL12, 10 nM CXCL12
Method in brief: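 Chemotaxis in vitro used THP-1 monocytes, which express CXCR4 endogenously, exposed to CXCL12 with or without each tetrazole fragment.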

[2] = tested on: CCL2 (MCP-1), activates the CCR2 receptor; test: chemotaxis assay repeated with CCL2; assay type: cell-based; conditions: data not shown

Structure (SMILES)	CXCL12 chemical shift perturbations (CXCL12)	Kd (CXCL12)	LE (CXCL12)	also measured
CC(=O)Nc1cccc(-c2nnn[nH]2)c1 [Compound 12, N-(3-(1H-tetrazol-5-yl)phenyl)acetamide]	small chemical shift perturbations			
O=C(Nc1ccccc1)Nc1cccc(-c2nnn[nH]2)c1 [Compound 17, 1-(3-(1H-tetrazol-5-yl)phenyl)-3-phenylurea]		126 ± 23 µM	0.25	
O=C(Nc1ccc(-c2nnn[nH]2)cc1)c1ccccc1 [Compound 15, N-(4-(1H-tetrazol-5-yl)phenyl)benzamide]		64 ± 23 µM	0.29	
O=C(Nc1ccc(-c2nn[nH]n2)cc1)Nc1cccc2ccccc12 [Compound 25]				IC50 [1]: 111 ± 24 µM; specificity for CXCL12- versus CCL2-induced migration [2]: specifically inhibits CXCL12-induced migration
CC(=O)Nc1ccccc1-c1nnn[nH]1 [Compound 10, N-(2-(1H-Tetrazol-5-yl)phenyl) acetamide]	small chemical shift perturbations			
CC(=O)Nc1ccc(-c2nnn[nH]2)cc1 [Compound 14, N-(4-(1H-tetrazol-5-yl)phenyl)acetamide]	small chemical shift perturbations			
O=C(Nc1ccccc1)Nc1ccccc1-c1nnn[nH]1 [Compound 16, 1-(2-(1H-Tetrazol-5-yl)phenyl)-3-phenylurea]		327 ± 92 µM	0.23	
O=C(Nc1ccccc1-c1nnn[nH]1)c1ccccc1 [Compound 11, N-(2-(1H-Tetrazol-5-yl)phenyl)benzamide]		13 ± 7 µM	0.33	
O=C(Nc1ccccc1)Nc1ccc(-c2nnn[nH]2)cc1 [Compound 18, 1-(4-(1H-Tetrazol-5-yl)phenyl)-3-phenylurea]		24 ± 28 µM	0.30	
O=C(Nc1cccc(-c2nnn[nH]2)c1)c1ccccc1 [Compound 13, N-(3-(1H-tetrazol-5-yl)phenyl)benzamide]		50 ± 16 µM	0.29	

Reference: paper PMC3839847 (Current topics in medicinal chemistry, 2012)
